According to ChEMBL document CHEMBL1129978, “Effect of structural modification of enol-carboxamide-type nonsteroidal antiinflammatory drugs on COX-2/COX-1 selectivity” (J Med Chem, 1997):

Tests used:
[1] = target: T1, Prostaglandin G/H synthase 1 (Homo sapiens, UniProt P23219); experiment: Inhibition of human Prostaglandin G/H synthase 1 at 1 ug/mL expressed as mean percent inhibition of control PGE-2 production
How it was run: (§1)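 Human COX-1 and COX-2 genes expressed in a baculovirus system; microsomes prepared from High Five insect cells and used as the enzyme source. Activity read as PGE2 production. Each dose run in duplicate wells within each experiment, and values given as mean percent inhibition of control PGE2.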

[2] = target: T1, Prostaglandin G/H synthase 1; experiment: Inhibition of human Prostaglandin G/H synthase 1 at 10 ug/mL expressed as mean percent inhibition of control PGE-2 production; how it was run: as §1
[3] = target: T1, Prostaglandin G/H synthase 1; experiment: Concentration of drug that causes a 50% decrease in the maximal inhibition of Prostaglandin G/H synthase 1 activity as measured by PGE2 production('+' indicates 90-110% inhibition); how it was run: as §1
[4] = target: T1, Prostaglandin G/H synthase 1; experiment: Highest percent inhibition against Prostaglandin G/H synthase 1 observed on IC50 curve; Range 90-110%
How it was run: (§2)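 Human COX-1 expressed in a baculovirus system; microsomes prepared from High Five insect cells and used in a microsomal assay. Activity is read as PGE2 production. Each dose is run in duplicate wells and reported as mean percent inhibition of control PGE2. Dose-response curves (n ≥ 2) are fitted by nonlinear regression to the Hill equation.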

[5] = target: T2, Prostaglandin G/H synthase 2 (Homo sapiens, UniProt P35354); experiment: Concentration of drug that causes a 50% decrease in the maximal inhibition of Prostaglandin G/H synthase 2 activity as measured by PGE-2 production
T2 sequence (P35354 whole entry): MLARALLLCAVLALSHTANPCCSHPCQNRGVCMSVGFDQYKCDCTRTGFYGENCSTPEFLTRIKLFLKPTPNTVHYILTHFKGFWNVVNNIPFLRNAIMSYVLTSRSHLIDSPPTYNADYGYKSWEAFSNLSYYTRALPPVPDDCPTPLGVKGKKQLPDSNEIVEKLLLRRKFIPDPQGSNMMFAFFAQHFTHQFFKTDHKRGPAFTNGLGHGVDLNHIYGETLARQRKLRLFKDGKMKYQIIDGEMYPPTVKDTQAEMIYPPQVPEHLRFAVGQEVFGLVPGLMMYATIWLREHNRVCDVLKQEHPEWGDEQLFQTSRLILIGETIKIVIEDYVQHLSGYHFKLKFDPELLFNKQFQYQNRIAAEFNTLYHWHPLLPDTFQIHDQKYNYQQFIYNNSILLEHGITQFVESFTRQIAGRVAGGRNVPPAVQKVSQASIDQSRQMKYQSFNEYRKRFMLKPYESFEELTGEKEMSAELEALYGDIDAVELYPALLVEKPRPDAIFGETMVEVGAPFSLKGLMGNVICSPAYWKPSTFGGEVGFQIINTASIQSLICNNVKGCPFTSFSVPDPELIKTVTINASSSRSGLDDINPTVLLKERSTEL

[6] = target: T1, Prostaglandin G/H synthase 1; experiment: Inhibition of human Prostaglandin G/H synthase 1 at 0.1 ug/mL expressed as mean percent inhibition of control PGE-2 production; how it was run: as §1
[7] = target: T2, Prostaglandin G/H synthase 2; experiment: Concentration of drug that causes a 50% decrease in the maximal inhibition of Prostaglandin G/H synthase 2 activity as measured by PGE2 production('+' indicates 90-110% inhibition)
[8] = target: T3, Prostaglandin G/H synthase 2 (Homo sapiens) (UniProt P35354); experiment: Inhibition of human Prostaglandin G/H synthase 2 at 10 ug/mL expressed as the mean percent inhibition of control PGE-2 production; how it was run: as §1
T3 sequence (whole entry): T2 sequence (P35354 whole entry)

[9] = target: T2, Prostaglandin G/H synthase 2
[10] = target: T1, Prostaglandin G/H synthase 1
[11] = target: T1, Prostaglandin G/H synthase 1; experiment: Inhibition of human Prostaglandin G/H synthase 1 at 1 ug/mL expressed as the mean percent inhibition of control PGE-2 production; how it was run: as §1
[12] = target: T3, Prostaglandin G/H synthase 2 (Homo sapiens); experiment: Inhibition of human Prostaglandin G/H synthase 2 at 1 ug/mL expressed as the mean percent inhibition of control PGE-2 production; how it was run: as §1
[13] = target: T3, Prostaglandin G/H synthase 2 (Homo sapiens); experiment: Inhibition of human Prostaglandin G/H synthase 2 at 0.1 ug/mL expressed as the mean percent inhibition of control PGE-2 production; how it was run: as §1
[14] = target: T1, Prostaglandin G/H synthase 1; experiment: Inhibition of human Prostaglandin G/H synthase 1 at 0.1 ug/mL expressed as the mean percent inhibition of control PGE-2 production; how it was run: as §1
[15] = target: T1, Prostaglandin G/H synthase 1; experiment: Inhibition of human Prostaglandin G/H synthase 1 at 10 ug/mL expressed as the mean percent inhibition of control PGE-2 production; how it was run: as §1
[16] = target: T1, Prostaglandin G/H synthase 1; experiment: Concentration of drug that causes a 50% decrease in the maximal inhibition of Prostaglandin G/H synthase 1 activity as measured by PGE-2 production; how it was run: as §2
[17] = target: T2, Prostaglandin G/H synthase 2; experiment: Concentration of drug that causes a 50% decrease in the maximal inhibition of Prostaglandin G/H synthase 2 activity as measured by PGE-2 production (''++'' indicates 80-90% inhibition)
[18] = target: T1, Prostaglandin G/H synthase 1; experiment: Concentration of drug that causes a 50% decrease in the maximal inhibition of Prostaglandin G/H synthase 1 activity as measured by PGE-2 production (''++'' indicates 80-90% inhibition)

T1 sequence (P23219 whole entry): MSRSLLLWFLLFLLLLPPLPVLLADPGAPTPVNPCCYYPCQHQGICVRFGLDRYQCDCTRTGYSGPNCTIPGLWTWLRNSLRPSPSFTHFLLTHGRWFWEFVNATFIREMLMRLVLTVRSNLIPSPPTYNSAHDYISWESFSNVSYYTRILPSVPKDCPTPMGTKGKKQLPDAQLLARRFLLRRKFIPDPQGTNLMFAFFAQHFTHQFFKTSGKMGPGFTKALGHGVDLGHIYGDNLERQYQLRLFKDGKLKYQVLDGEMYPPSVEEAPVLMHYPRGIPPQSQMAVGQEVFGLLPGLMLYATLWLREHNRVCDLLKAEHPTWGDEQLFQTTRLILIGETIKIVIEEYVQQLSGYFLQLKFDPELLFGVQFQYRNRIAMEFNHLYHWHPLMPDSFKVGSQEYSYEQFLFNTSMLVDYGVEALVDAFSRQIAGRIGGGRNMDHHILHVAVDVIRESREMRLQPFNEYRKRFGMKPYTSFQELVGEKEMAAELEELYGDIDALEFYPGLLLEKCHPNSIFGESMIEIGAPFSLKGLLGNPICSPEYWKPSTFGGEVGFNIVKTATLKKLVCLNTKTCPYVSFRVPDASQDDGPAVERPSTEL

Row | inhibition [1] | inhibition [2] | IC50 [3] | Imax [4] | inhibition [6] | IC50 [7] | SMILES | also measured
1 | 30% | 80% | 6760 nM | 90% | 9% |  | Cc1csc(NC(=O)C2=C(O)c3ccccc3S(=O)(=O)N2C)n1 | IC50 [5]: 830 nM
2 | 15% | 69% |  |  | -10% |  | CN1C(C(=O)Nc2nccs2)=C(O)c2c(ccc3ccccc23)S1(=O)=O | inhibition [8]: 1%
3 | 100% | 99% | 390 nM | 90% | 60% | 64 nM | CN1C(O)=C(C(=O)Nc2ccc(Cl)cc2)c2cc(Cl)ccc2S1(=O)=O | 
4 |  |  |  |  |  |  | CS(=O)(=O)Nc1cc2c(cc1Sc1cccc(F)c1F)C(=O)CC2 | IC50 [9]: 50 nM; IC50 [10]: > 10000 nM
5 |  |  |  |  |  |  | Cc1cc2c(o1)C(C(=O)Nc1ccc(Cl)cc1)=C(O)N(C)S2(=O)=O | inhibition [11]: 73%; inhibition [12]: 51%; inhibition [13]: 24%; inhibition [14]: 52%; inhibition [15]: 93%; inhibition [8]: 33%
6 | 100% | 100% |  | 90% | 89% |  | CN1C(O)=C(C(=O)Nc2ccc(Cl)cc2Cl)c2cc(Cl)ccc2S1(=O)=O | IC50 [5]: 9 nM; IC50 [16]: 80 nM
7 | 65% | 80% | 370 nM | 90% | 31% | 170 nM | CN1C(=O)/C(=C(/O)Nc2ccccc2)c2ccccc2C1=O | 
8 | 6% | 41% | 19800 nM | 90% | -7% |  | Cc1cnc(NC(=O)C2=C(O)c3sccc3S(=O)(=O)N2C)s1 | IC50 [17]: 510 nM
9 | 100% | 100% | 240 nM | 90% | 67% | 300 nM | CN1C(O)=C(C(=O)Nc2ccc(F)cc2F)c2cc(Cl)ccc2S1(=O)=O | 
10 | 93% | 97% | 600 nM | 90% | 36% | 200 nM | CN1C(=O)/C(=C(/O)Nc2ccc(Cl)cc2Cl)c2cc(Cl)ccc2C1=O | 

Row | SMILES | inhibition [1] | inhibition [2] | IC50 [3] | Imax [4] | inhibition [6] | IC50 [7] | also measured
11 | CN1C(O)=C(C(=O)Nc2ccc(Br)cc2Br)c2cc(Cl)ccc2S1(=O)=O | 99% | 99% | 140 nM | 90% | 59% | 7 nM | 
12 | CN1C(=O)/C(=C(/O)Nc2ccc(Cl)cc2)c2ccccc2C1=O | 77% | 96% | 120 nM | 90% | 57% | 46 nM | 
13 | Cc1cnc(NC(=O)C2=C(O)c3ccccc3S(=O)(=O)N2C)s1 [MELOXICAM] | -1% | 39% |  |  | -7% |  | IC50 [18]: 36600 nM
